Assay results reported in ChEMBL document CHEMBL3616441, “Discovery of a Selective and CNS Penetrant Negative Allosteric Modulator of Metabotropic Glutamate Receptor Subtype 3 with Antidepressant and Anxiolytic Activity in Rodents” (J Med Chem, 2015).
The source made the active and inactive calls. The rule behind the calls is not given here.

Experiments:
[1] = target: Metabotropic glutamate receptor 3 (Rattus norvegicus, UniProt P31422); experiment: Negative allosteric modulation of rat mGlu3 receptor assessed as calcium mobilization by cell based fluorescence assay; type: functional
How it was run: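 Cell line stably expressing rat mGlu3 with the promiscuous G-protein Gα15. Calcium mobilization with fluorescence read-out, inhibition of the glutamate response. Full concentration-response curves, top concentration 30 μM. % Glu Max is the response with 30 μM test compound as a percentage of the maximal response to 100 μM glutamate. Values averaged over n-3.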

[2] = target: Metabotropic glutamate receptor 5 (Rattus norvegicus) (UniProt P31424); experiment: Negative allosteric modulation of rat mGlu5 receptor assessed as calcium mobilization by cell based fluorescence assay; type: functional
[3] = target: Metabotropic glutamate receptor 3 (Rattus norvegicus) (UniProt P31422); experiment: Negative allosteric modulation of rat mGlu3 receptor assessed as amplitude response at 30 uM relative to glutamate
How it was run: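 Calcium mobilization in cell line stably expressing rat mGlu3 with promiscuous Gα15; fluorescence read-out; amplitude of glutamate response with 30 μM test compound expressed as percentage of maximal response (100 μM glutamate); average of n = 3.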

[4] = target: Metabotropic glutamate receptor 5 (Rattus norvegicus) (UniProt P31424); experiment: Modulation of rat mGlu5 receptor assessed as assessed as calcium mobilization at 30 uM by cell based fluorescence assay; type: functional
Plasma = experiment: Fraction unbound in rat plasma; type: ADME, cell-free
[5] = target: Metabotropic glutamate receptor 5 (Rattus norvegicus, UniProt P31424); experiment: Modulation of rat mGlu5 receptor assessed as calcium mobilization by cell based fluorescence assay; type: functional
How it was run: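 Calcium mobilization assay with fluorescence read-out in cells expressing mGlu5; full concentration-response curves; % Glu Max is the amplitude of response with 30 μM test compound as a percentage of the maximal response to 100 μM glutamate; values averaged over n-3.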

[6] = target: Metabotropic glutamate receptor 2 (Rattus norvegicus) (UniProt P31421); experiment: Negative allosteric modulation of rat mGlu2 receptor assessed as calcium mobilization at 30 uM by cell based fluorescence assay; type: functional
How it was run: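 Rat mGlu2 calcium mobilization assay with fluorescence read-out; full concentration-response curve analysis up to 30 μM top concentration.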

Brain = experiment: Fraction unbound in rat brain; type: ADME, tissue-based
[7] = Half life in rat at 0.2 mg/kg, iv administered as cassette dose; type: ADME, organism-based; conditions: in vivo
[8] = Plasma clearance in rat at 0.2 mg/kg, iv administered as cassette dose; type: ADME, organism-based
[9] = Volume of distribution at steady state in rat at 0.2 mg/kg, iv administered as cassette dose; type: ADME, organism-based; conditions: in vivo, read-out: Vdss

Chain of Metabotropic glutamate receptor 5 (Rattus norvegicus) (P31424 21-1203 limits assumed): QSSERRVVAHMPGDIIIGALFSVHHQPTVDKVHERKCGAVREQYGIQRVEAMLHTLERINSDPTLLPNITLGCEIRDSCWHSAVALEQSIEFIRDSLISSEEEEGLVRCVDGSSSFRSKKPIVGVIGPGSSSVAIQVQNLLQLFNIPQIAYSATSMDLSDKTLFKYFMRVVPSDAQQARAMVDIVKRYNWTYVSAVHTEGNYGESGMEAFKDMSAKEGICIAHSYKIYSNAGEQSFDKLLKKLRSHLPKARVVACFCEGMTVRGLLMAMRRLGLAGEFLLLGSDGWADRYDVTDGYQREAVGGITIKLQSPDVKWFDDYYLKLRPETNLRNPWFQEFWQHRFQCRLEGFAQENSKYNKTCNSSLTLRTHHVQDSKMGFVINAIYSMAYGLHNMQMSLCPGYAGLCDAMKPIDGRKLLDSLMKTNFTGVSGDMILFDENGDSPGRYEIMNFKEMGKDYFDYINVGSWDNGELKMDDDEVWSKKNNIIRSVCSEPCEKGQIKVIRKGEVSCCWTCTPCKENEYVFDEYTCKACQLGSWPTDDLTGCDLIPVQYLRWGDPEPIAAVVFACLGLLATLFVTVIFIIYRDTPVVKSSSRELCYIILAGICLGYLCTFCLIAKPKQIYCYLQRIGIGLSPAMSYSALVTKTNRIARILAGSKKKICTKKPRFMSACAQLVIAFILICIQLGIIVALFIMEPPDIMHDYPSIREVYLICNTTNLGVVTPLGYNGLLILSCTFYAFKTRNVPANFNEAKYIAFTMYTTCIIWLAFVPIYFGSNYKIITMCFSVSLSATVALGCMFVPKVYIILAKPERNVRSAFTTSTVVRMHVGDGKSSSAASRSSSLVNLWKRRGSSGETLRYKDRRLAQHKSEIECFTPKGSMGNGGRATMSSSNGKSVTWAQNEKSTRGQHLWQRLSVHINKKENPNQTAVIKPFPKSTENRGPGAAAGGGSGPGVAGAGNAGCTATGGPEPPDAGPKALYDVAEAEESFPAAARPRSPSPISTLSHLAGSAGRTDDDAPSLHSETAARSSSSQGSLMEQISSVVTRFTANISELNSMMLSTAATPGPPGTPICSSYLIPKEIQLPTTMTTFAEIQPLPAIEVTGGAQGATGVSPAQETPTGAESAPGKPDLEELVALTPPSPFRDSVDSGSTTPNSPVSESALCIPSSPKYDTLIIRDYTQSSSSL
Chain of Metabotropic glutamate receptor 3 (P31422 whole entry): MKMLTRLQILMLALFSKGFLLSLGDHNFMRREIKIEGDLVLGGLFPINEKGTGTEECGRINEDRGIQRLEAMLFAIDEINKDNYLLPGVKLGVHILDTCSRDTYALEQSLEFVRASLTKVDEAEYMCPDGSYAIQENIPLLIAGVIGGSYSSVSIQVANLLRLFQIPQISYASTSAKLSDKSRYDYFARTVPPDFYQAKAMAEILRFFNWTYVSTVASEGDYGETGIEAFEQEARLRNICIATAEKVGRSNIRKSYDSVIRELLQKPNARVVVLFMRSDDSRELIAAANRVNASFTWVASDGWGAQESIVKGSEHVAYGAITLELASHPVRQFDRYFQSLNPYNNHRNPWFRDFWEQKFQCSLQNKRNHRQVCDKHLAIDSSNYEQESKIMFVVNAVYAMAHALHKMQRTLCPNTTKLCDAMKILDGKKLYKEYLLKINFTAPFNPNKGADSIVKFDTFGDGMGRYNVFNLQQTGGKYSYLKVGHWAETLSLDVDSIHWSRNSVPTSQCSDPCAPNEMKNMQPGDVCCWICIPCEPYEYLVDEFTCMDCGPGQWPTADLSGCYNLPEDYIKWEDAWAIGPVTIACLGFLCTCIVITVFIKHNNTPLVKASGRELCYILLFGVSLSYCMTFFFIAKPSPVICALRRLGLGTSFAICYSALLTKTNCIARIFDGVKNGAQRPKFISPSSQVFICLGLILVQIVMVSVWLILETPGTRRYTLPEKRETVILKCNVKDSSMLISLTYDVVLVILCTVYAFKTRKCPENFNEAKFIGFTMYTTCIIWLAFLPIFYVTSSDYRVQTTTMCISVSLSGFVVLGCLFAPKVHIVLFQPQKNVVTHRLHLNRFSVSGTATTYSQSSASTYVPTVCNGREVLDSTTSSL
Chain of Metabotropic glutamate receptor 3 (Rattus norvegicus) (P31422 23-879 limits assumed): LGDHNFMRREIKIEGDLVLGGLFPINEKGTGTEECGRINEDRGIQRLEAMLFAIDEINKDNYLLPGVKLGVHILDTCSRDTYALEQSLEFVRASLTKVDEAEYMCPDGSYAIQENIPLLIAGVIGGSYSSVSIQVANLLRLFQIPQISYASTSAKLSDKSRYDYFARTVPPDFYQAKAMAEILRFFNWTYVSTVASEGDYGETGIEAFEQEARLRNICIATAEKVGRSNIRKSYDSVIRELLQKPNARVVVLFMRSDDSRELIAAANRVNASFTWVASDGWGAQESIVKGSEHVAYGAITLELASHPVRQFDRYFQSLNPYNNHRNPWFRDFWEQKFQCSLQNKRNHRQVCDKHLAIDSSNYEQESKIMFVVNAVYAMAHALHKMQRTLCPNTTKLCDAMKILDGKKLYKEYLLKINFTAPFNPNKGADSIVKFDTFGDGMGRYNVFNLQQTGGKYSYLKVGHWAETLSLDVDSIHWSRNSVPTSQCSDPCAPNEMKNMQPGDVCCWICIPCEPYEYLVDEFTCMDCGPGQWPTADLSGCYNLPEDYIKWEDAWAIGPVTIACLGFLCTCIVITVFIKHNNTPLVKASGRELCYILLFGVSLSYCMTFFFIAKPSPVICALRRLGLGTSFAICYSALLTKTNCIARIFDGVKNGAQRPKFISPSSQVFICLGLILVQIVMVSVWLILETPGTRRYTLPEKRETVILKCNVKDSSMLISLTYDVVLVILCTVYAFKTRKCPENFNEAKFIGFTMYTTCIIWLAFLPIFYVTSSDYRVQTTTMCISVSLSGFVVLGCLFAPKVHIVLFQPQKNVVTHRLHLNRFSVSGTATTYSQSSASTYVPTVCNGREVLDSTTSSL
Chain of Metabotropic glutamate receptor 5 (P31424 whole entry): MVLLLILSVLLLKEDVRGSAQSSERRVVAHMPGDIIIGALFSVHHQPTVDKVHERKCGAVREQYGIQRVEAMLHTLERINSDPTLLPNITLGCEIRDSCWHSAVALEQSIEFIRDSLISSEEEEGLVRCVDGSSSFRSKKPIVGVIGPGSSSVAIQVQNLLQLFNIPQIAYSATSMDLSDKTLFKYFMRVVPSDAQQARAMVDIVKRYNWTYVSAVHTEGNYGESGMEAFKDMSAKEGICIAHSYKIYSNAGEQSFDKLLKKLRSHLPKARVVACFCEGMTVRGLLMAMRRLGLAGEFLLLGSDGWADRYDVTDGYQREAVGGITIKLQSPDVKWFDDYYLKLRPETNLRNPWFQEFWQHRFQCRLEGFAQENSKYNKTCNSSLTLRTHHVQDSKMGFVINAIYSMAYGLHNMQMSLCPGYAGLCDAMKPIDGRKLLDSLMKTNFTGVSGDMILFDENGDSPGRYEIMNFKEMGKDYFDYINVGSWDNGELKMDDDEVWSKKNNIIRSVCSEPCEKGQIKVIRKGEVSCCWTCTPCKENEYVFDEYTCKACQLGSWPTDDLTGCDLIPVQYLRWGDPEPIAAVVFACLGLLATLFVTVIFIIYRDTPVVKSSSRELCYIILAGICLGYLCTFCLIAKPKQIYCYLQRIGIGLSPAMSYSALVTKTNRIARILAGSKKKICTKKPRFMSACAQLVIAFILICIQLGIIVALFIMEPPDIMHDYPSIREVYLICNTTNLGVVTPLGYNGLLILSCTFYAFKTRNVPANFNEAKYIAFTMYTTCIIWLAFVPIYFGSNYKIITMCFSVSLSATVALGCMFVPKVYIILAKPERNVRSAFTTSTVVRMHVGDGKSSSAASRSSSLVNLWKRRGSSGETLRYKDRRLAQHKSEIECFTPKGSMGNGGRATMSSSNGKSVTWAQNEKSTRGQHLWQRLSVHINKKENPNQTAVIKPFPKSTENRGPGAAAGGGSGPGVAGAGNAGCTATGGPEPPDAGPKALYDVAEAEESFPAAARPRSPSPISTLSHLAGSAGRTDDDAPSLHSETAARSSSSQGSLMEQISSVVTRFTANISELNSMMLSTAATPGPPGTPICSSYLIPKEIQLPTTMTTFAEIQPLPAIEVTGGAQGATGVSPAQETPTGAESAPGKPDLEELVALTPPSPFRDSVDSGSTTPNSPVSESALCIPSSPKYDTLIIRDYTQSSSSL
Chain of Metabotropic glutamate receptor 2 (Rattus norvegicus) (P31421 19-872 limits assumed): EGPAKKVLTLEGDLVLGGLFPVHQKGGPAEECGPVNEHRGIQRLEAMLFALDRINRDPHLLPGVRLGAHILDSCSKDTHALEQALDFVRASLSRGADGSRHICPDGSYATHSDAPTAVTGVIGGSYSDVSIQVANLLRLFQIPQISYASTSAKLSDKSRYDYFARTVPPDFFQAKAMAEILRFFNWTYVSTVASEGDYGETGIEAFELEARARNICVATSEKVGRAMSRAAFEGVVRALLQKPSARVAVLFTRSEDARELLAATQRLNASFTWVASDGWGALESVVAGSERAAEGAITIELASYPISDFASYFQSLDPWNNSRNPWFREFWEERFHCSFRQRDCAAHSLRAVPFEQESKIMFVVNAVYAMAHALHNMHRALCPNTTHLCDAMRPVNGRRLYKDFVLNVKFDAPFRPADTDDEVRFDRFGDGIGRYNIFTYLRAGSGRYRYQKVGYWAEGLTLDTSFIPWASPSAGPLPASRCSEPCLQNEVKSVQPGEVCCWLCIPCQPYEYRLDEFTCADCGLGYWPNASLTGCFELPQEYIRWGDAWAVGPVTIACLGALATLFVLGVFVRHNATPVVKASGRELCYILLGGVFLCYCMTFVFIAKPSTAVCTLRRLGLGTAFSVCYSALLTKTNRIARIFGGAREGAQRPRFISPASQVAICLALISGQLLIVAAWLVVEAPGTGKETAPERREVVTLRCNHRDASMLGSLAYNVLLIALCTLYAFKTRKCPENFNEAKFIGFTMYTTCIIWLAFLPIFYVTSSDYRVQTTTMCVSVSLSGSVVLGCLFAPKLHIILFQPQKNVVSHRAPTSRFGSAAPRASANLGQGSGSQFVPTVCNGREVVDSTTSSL

Row | Activity [6] | Structure (SMILES) | IC50 [1] [nM] | Activity [2] | Activity [3] [%] | Activity [4] [%] | Fu (Plasma) | EC50 [5] [nM] | Fu (Brain) | half-life [7] [min] | clearance [8] [mL/min/kg] | Vd [9] [L/kg]
1 | – | C[C@@H]1CN(c2cccc(Cl)c2)C(=O)c2cc(COc3ccc(F)cn3)nn21 | 145 | Active | 2.3 | 19.2 | 0.034 | 1850 | – | – | – | –
2 | – | C[C@@H]1CN(c2cccc(F)n2)C(=O)c2cc(COc3ccc(Cl)cn3)nn21 | 294 | Active | 1.75 | 24.8 | – | > 10000 | – | – | – | –
3 | – | C[C@@H]1CN(c2ccc(F)cc2)C(=O)c2cc(COc3cc(C(F)(F)F)ccn3)nn21 | 1670 | Active | 1.62 | 12.9 | – | > 10000 | – | – | – | –
4 | – | C[C@@H]1CN(c2ccc(F)cc2)C(=O)c2cc(COc3cccc(Cl)c3)nn21 | 1620 | Active | 1.96 | 32.8 | – | > 10000 | – | – | – | –
5 | – | C[C@@H]1CN(c2c(F)cccc2F)C(=O)c2cc(COc3ccc(F)cn3)nn21 | 181 | Active | 1.49 | 50.8 | 0.064 | 1230 | – | – | – | –
6 | – | Cc1ccnc(OCc2cc3n(n2)[C@H](C)CN(c2ccc(F)cc2)C3=O)c1 | 2090 | Active | 0.86 | 46.9 | – | > 10000 | – | – | – | –
7 | – | COc1cccc(N2C[C@@H](C)n3nc(COc4ccc(F)cn4)cc3C2=O)c1 | 198 | Active | 1.02 | 59.7 | – | > 10000 | – | – | – | –
8 | – | C[C@@H]1CN(c2cccc(F)c2)C(=O)c2cc(COc3ccc(F)cn3)nn21 | 192 | Active | 1.44 | 9.71 | 0.094 | 2720 | – | – | – | –
9 | – | Cc1ccccc1N1C[C@@H](C)n2nc(COc3ccc(F)cn3)cc2C1=O | 346 | Active | 1.72 | 35.8 | – | > 10000 | – | – | – | –
10 | inactive | C[C@@H]1CN(c2ccc(F)cc2)C(=O)c2cc(COc3ccccn3)nn21 | – | – | – | – | – | – | – | – | – | –
11 | – | C[C@@H]1CN(c2ccccc2Cl)C(=O)c2cc(COc3ccc(F)cn3)nn21 | 141 | Active | 1.37 | 8.78 | 0.054 | 1010 | – | – | – | –
12 | – | C[C@@H]1CN(c2cncc(C#N)c2)C(=O)c2cc(COc3ccc(Cl)cn3)nn21 | 605 | – | 1.08 | – | 0.078 | > 30000 | 0.033 | 59 | 22 | 1.4
13 | – | CCOc1ccc(OCc2cc3n(n2)[C@H](C)CN(c2ccc(F)cc2)C3=O)cc1 | 1160 | – | 3.39 | – | 0.005 | > 30000 | – | 32 | 82 | 2.2
14 | – | C[C@@H]1CN(c2ccc(F)cn2)C(=O)c2cc(COc3ccc(F)cn3)nn21 | 349 | Active | 1.31 | 7 | – | 9740 | – | – | – | –
15 | – | C[C@@H]1CN(c2ccccn2)C(=O)c2cc(COc3ccc(F)cn3)nn21 | 915 | Active | 0.96 | 3.71 | – | 3520 | – | – | – | –
16 | – | C[C@@H]1CN(c2cncc(F)c2)C(=O)c2cc(COc3ccc(Cl)cn3)nn21 | 481 | – | 1.85 | – | 0.092 | > 30000 | – | 30 | 50 | 1.9
17 | – | Cc1cccc(OCc2cc3n(n2)[C@H](C)CN(c2ccc(F)cc2)C3=O)n1 | 2370 | Active | 1.12 | 2.47 | – | 2250 | – | – | – | –
